Reference: paper PMC12350853 (Discover Nano, 2025)
Entries after “also recorded” stand apart in the source; their conditions may differ.

Tests used:
male adult Wistar rats = assay: Serum biochemical parameters after repeated intravenous injection; assay type: in vivo, rat; settings: ten injections at 72-hour intervals, vs control
Method in brief: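 Male adult Wistar rats (five groups, ten per group) received free or Fe–Co MOF-loaded test compound i.v. at 0.4 or 0.8 mg/kg, ten injections every 72 h. Retro-orbital blood was centrifuged immediately at 5,000 rpm for 10 min. AST, ALT, BUN and creatinine were run on an autoanalyzer with commercial kits. Results are mean ± SD, tested by ANOVA with post hoc comparison against control.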

liver [1] = assay: Liver MDA level; assay type: in vivo, rat; settings: dose not given
Method in brief: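 After ten i.v. injections 72 h apart of free or Fe–Co MOF-loaded test compound (0.4 or 0.8 mg/kg) in male Wistar rats, liver malondialdehyde was measured by a modified literature method. Assays were repeated three times. Results are mean ± SD, compared by ANOVA with post hoc test.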

liver [2] = assay: Liver histopathology and semi-quantitative damage score; assay type: in vivo, rat
Method in brief: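 Male Wistar rats received free or Fe–Co MOF-loaded test compound at 0.4 or 0.8 mg/kg i.v., ten doses 72 h apart. Fixed liver was ethanol-dehydrated, xylene-cleared, paraffin-embedded, microtome-sectioned and H&E-stained. Two specialists scored blindly on a 1–4 scale, and also rated pyknotic nuclei, inflammatory infiltration, bleeding and necrosis each 0–3. Results are mean ± SD.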

kidney = assay: Kidney histopathology and semi-quantitative damage score; assay type: in vivo, rat; settings: for kidney histopathological findings: Masson trichrome
Method in brief: (§1)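 Fifty male adult Wistar rats were split into five groups (23–24 °C, 12 h light/dark). Test compound, free or loaded in Fe–Co MOF, was given at 0.4 or 0.8 mg/kg i.v., ten injections at 72 h intervals. Rats were euthanised with pentobarbital sodium 200 mg/kg. H&E sections were scored 1 (normal) to 4 (severe) against organ-specific lesion criteria, blinded, by two specialists.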

heart = assay: Heart histopathology and semi-quantitative damage score; assay type: in vivo, rat; settings: for heart histopathological findings: H&E
Method in brief: as §1

testis = assay: Testis histopathology and semi-quantitative damage score; assay type: in vivo, rat; settings: for Testis damage score (TDS): scale 1 normal to 4 severe, mean ± SD
Method in brief: as §1

[3] = cited from earlier work
[4] = 0.4 mg/kg i.v., scale 1 normal to 4 severe, mean ± SD

serum creatinine levels (male adult Wistar rats; 0.4 mg/kg i.v.): elevation was not observed
serum BUN levels (male adult Wistar rats; 0.8 mg/kg i.v.): no significant effect
serum creatinine levels (male adult Wistar rats; 0.8 mg/kg i.v.): higher serum creatinine levels
liver lipid peroxidation (liver [1]): significant increase
Structure (SMILES): CC(C)C[C@H](NC(=O)[C@H](CCc1ccccc1)NC(=O)CN1CCOCC1)C(=O)N[C@@H](Cc1ccccc1)C(=O)N[C@@H](CC(C)C)C(=O)[C@@]1(C)CO1 [CFZ, Carfilzomib]
ALT levels (male adult Wistar rats; 0.8 mg/kg i.v.): significantly increased
serum AST levels (male adult Wistar rats; 0.8 mg/kg i.v.): Significant elevation
liver histopathological findings (liver [2]; 0.4 mg/kg i.v.): normal liver appearance
Liver damage score (LDS) (liver [2]; [4]): 1.6 ± 0.51
liver histopathological findings (liver [2]; 0.8 mg/kg i.v.): necrosis, inflammatory cell accumulation, and disarray of hepatic cords
kidney histopathological findings (kidney; 0.4 mg/kg i.v.): normal proximal and distal tubules with normal-sized nuclei
Renal damage score (RDS) (kidney; [4]): 1.5 ± 0.75
kidney histopathological findings (kidney; 0.8 mg/kg i.v.): glomerulosclerosis characterized by swollen lining epithelium and narrowing of the proximal tubule lumen
heart histopathological findings (heart; 0.4 mg/kg i.v.): mild inflammatory cell infiltration
Heart damage score (HDS) (heart; [4]): 1.25 ± 0.46
heart histopathological findings (heart; 0.8 mg/kg i.v., listed as free Carfilzomib): inflammatory cell infiltration, bleeding, and necrosis; also recorded: severe necrosis
cardiotoxicity by histopathological data (heart; overall statement): severe cardiotoxicity
testis histopathological findings (testis; 0.4 mg/kg i.v.): no evidence of inflammation, necrosis, or cellular infiltrates
Testis damage score (TDS) (testis; 0.4 mg/kg i.v.): 1.2 ± 0.4
testis histopathological findings (testis; 0.8 mg/kg i.v.): multinucleated giant Sertoli cells
Testis damage score (TDS) (testis; 0.8 mg/kg i.v.): 1.42 ± 0.53
half-life [3]: ~ 30 min
